System: HFF-1 cells
Experiment: SA-β-gal activity in D-gal-induced premature aging of HFF-1 cells
Format: cell-based, human
Conditions: 500 μg/mL
Method in brief: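 HFF-1 fibroblasts were seeded at 2 × 10^4 cells/well and cultured for 24 h. Growth medium was replaced for 72 h with test sample solution containing D-gal at 20 mg/mL final. SA-β-gal activity was detected by X-gal staining, and blue positive cells were viewed by microscopy and counted against the D-gal-injured and blank control groups.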

N[C@@H](CCC(=O)N[C@@H](CS)C(=O)NCC(=O)O)C(=O)O [GSH]
decrease of SA-β-gal positive staining rate compared with the D-gal group: 50.61%

Reference: PMC11261800 (Heliyon, 2024)
